According to ChEMBL document CHEMBL1275345, “Pyrazolo[1',5':1,6]pyrimido[4,5-d]pyridazin-4(3H)-ones as selective human A(1) adenosine receptor ligands” (Bioorg Med Chem, 2010):

Tests used:
Bos taurus = species: Bos taurus; assay: Binding affinity to bovine adenosine A2a receptor at 34 uM
[1] = target: T1, Adenosine receptor A1 (Bos taurus) (UniProt P28190); assay: Binding affinity to bovine adenosine A1 receptor at 34 uM
T1 sequence (whole entry): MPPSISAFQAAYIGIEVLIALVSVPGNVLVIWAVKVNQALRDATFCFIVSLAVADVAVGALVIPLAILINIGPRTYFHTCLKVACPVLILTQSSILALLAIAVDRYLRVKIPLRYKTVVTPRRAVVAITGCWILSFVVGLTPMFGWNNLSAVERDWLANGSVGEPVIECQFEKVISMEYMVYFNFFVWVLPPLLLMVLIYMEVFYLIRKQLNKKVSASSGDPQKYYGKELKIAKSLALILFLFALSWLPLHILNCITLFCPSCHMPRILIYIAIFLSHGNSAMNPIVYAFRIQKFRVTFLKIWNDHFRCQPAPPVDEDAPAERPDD

Adenosine receptor A2b [2] = target: T2, Adenosine receptor A2b (Homo sapiens, UniProt P29275); assay: Displacement of [3H]DPCPX from human adenosine A2b receptor expressed in HEK293 cells after 30 mins; type: cell-based
T2 sequence (P29275 whole entry): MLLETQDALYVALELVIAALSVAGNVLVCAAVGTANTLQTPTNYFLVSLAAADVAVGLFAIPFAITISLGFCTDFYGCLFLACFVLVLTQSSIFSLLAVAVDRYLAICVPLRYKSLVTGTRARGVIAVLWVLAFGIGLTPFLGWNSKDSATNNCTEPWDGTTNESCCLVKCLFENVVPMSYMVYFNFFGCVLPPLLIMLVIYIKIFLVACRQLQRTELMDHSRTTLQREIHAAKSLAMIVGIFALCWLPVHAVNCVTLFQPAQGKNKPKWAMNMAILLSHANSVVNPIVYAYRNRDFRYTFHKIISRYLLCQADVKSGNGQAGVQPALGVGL

Adenosine receptor A2a [3] = target: T3, Adenosine receptor A2a (Homo sapiens, UniProt P29274); assay: Displacement of [3H]ZM241385 from human adenosine A2a receptor expressed in HeLa cells at 10 uM after 30 mins; type: cell-based
Summary of the method: (§1)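 [3H]ZM241385 specific binding in HeLa cells expressing human A2A receptor. Incubation at 25 °C for 30 min, followed by filtration and beta scintillation counting. Output is Ki (nM) or % inhibition at the single test concentration. Values are means of four separate assays, each performed in triplicate.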

Adenosine receptor A1 = target: T4, Adenosine receptor A1 (Homo sapiens, UniProt P30542); assay: Displacement of [3H]DPCPX from human adenosine A1 receptor expressed in CHO-A1 cells after 60 mins; type: cell-based
T4 sequence (P30542 whole entry): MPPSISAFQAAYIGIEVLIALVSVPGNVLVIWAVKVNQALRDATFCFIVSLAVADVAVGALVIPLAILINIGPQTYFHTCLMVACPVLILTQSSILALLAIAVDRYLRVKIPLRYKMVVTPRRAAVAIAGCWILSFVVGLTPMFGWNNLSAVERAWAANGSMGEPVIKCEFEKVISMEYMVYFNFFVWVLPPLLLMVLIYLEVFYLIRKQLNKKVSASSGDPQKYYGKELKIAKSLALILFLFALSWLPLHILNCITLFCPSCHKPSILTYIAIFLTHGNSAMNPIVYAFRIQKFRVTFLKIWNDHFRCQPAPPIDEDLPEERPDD
Summary of the method: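 Competition binding on membranes from CHO cells expressing human A1 receptor, labelled with 2 nM [3H]DPCPX. Non-specific binding defined with (R)-PIA. Incubation at 25 °C for 60 min, then filtration and beta scintillation counting. Result given as Ki (nM) or % inhibition at the single test concentration. Means of four separate assays, each in triplicate.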

[4] = target: T5, Adenosine receptor A3 (Homo sapiens) (UniProt P0DMS8); assay: Displacement of [3H]NECA from human adenosine A3 receptor expressed in HeLa cells at 10 uM after 180 mins; type: cell-based
T5 sequence (whole entry): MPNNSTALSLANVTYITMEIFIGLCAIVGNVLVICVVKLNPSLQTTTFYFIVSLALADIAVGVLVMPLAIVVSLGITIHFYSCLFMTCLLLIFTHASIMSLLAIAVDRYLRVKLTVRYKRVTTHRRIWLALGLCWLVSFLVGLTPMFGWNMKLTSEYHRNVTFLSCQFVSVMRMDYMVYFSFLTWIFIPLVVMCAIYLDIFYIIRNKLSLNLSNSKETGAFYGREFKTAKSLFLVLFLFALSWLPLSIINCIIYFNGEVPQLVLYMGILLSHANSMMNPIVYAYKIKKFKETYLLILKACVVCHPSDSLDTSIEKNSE
Summary of the method: (§2)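 HeLa cells expressing human A3 receptor, with displacement of [3H]NECA. Incubated at 25 °C for 180 min, then filtered and counted by beta scintillation. Ki (nM) or percentage inhibition at the single test concentration. Means of four assays, each in triplicate.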

[5] = target: T6, Adenosine receptor A2b (Homo sapiens) (UniProt P29275); assay: Displacement of [3H]DPCPX from human adenosine A2b receptor expressed in HEK293 cells at 10 uM after 30 mins; type: cell-based
T6 sequence (whole entry): T2 sequence (P29275 whole entry)
Summary of the method: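 Human A2B receptor expressed in HEK-293 cells, with displacement of [3H]DPCPX. Incubated at 25 °C for 30 min, then filtered and counted by beta scintillation. Reported as Ki (nM) or percentage inhibition at the single test concentration. Means of four independent assays, each run in triplicate.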

Adenosine receptor A3 [6] = target: T7, Adenosine receptor A3 (Homo sapiens, UniProt P0DMS8); assay: Displacement of [3H]NECA from human adenosine A3 receptor expressed in HeLa cells after 180 mins; type: cell-based; summary of the method: as §2
T7 sequence (P0DMS8 whole entry): T5 sequence (whole entry)

Adenosine receptor A3 [7] = target: T8, Adenosine receptor A3 (Bos taurus, UniProt Q0VC81); assay: Binding affinity to bovine adenosine A3 receptor
T8 sequence (Q0VC81 whole entry): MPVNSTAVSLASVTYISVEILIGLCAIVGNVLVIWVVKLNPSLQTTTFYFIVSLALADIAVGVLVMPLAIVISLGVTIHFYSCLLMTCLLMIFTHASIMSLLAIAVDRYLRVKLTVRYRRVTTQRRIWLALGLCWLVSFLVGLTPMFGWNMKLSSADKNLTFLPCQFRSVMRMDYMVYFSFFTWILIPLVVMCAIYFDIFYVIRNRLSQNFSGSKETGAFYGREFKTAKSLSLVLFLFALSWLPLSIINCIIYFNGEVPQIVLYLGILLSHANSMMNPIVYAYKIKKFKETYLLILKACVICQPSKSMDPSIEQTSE

[8] = Binding affinity to human adenosine A2 receptor
Homo sapiens [9] = species: Homo sapiens; assay: Selectivity ratio of Ki for human adenosine A2b receptor to Ki for human A1 receptor
Homo sapiens [10] = species: Homo sapiens; assay: Selectivity ratio of Ki for human adenosine A2a receptor to Ki for human A1 receptor
Adenosine receptor A2a [11] = target: T3, Adenosine receptor A2a; assay: Displacement of [3H]ZM241385 from human adenosine A2a receptor expressed in HeLa cells after 30 mins; type: cell-based; summary of the method: as §1
Adenosine receptor A2b [12] = target: T2, Adenosine receptor A2b; assay: Binding affinity to human adenosine A2b receptor
Summary of the method: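 Competition binding on human A2B receptors expressed in HEK-293 cells, displacing [3H]DPCPX. Bound radioactivity was separated by filtration and counted by beta scintillation. Values are means of four separate assays, each run in triplicate.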

[13] = Binding affinity to bovine adenosine A2a receptor; parameters: species or system Bos taurus

T3 sequence (P29274 whole entry): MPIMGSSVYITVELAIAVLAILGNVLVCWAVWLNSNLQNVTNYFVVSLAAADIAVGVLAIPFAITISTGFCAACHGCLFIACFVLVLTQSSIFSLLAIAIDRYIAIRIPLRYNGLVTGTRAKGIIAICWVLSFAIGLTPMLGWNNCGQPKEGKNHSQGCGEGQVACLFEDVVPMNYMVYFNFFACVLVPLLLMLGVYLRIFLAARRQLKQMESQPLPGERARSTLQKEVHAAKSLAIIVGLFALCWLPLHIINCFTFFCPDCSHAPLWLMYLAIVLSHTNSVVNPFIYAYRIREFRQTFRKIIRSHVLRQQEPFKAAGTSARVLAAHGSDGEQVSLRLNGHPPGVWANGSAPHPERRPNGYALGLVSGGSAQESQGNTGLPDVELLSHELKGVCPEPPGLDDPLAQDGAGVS

## COc1ccc(-c2nc3c(O)nc4ccccc4n3n2)cc1
Bos taurus
  inhibition: 8.7%
[1]
  inhibition: 0%

## Cc1nn(Cc2ccccc2)c(=O)c2ncn3nc(-c4ccccc4)cc3c12
Adenosine receptor A2b [2]
  Ki: 7.56 µM
Adenosine receptor A2a [3]
  inhibition: < 50%
Adenosine receptor A1
  Ki: 0.104 µM
[4]
  inhibition: < 50%

## Cc1nn(C(C)c2ccccc2)c(=O)c2nc(C)n3nc(-c4ccccc4)cc3c12 (configuration not stated)
[5]
  inhibition: < 50%
Adenosine receptor A2a [3]
  inhibition: < 50%
Adenosine receptor A1
  Ki: 3.08 µM
Adenosine receptor A3 [6]
  Ki: 4.73 µM

## O=C(Cc1cccc2ccccc12)Nc1nc2nn(CCCc3ccccc3)cc2c2nc(-c3ccco3)nn12
Adenosine receptor A3 [7]
  Ki: 0.3 µM
[8]
  Ki: 0.8 µM

## Cc1nn(Cc2ccccc2)c(=O)c2ncn3nc(-c4ccsc4)cc3c12
Homo sapiens [9]
  fold change (FC): 56
Adenosine receptor A2b [2]
  Ki: 4.65 µM
Adenosine receptor A1
  Ki: 0.0853 µM
Homo sapiens [10]
  fold change (FC): 90
Adenosine receptor A2a [11]
  Ki: 7.36 µM
[4]
  inhibition: < 50%

## COc1ccc(CCCn2ncc3c2nc(N)n2nc(-c4ccco4)nc32)cc1
Adenosine receptor A3 [7]
  Ki: > 10 µM
Adenosine receptor A2b [12]
  Ki: > 10 µM

## O=c1c(-c2ccccc2)nnc2n(-c3ccccc3)c3ccccc3n12
[13]
  Ki: > 10 µM
Adenosine receptor A3 [7]
  Ki: > 1 µM
